For two molecules, MIC and ED50 results are on record in ChEMBL document CHEMBL1123369, “Synthesis and structure-activity relationships of new arylfluoronaphthyridine antibacterial agents” (1986).

Each structure is given as a SMILES string. Converted amounts (≈) assume the structure as drawn.

Common to all, as to assay type: functional
The subject of one assay is Acinetobacter sp. Briefly: In vitro antibacterial activity against Acinetobacter species CMX669. The method, boiled down: (§1)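 Twofold agar dilution in brain-heart infusion agar, test range 200 to 0.005 µg/mL, made from a 2000 µg/mL stock. Organisms grown overnight in BHI broth at 36 °C. About 10⁴ organisms inoculated per plate, then incubated 18 h at 36 °C. MIC taken as the lowest concentration giving no visible growth.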

For assay [1], the system named is Mus musculus. Briefly: In vivo dose(po) inhibiting systemic infections caused by Pseudomonas aeruginosa 5007 in mice. The method, boiled down: (§2)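 CF-1 female mice, about 20 g. Infected ip with 0.5 mL of an 18-h BHI culture diluted in 5% hog gastric mucin to 100× LD₅₀. LD₅₀ set by 10-fold dilutions (Reed–Muench, day 6). Compound given in water or dilute NaOH, sc or po, total dose split at 1 and 5 h post-infection. At least 3 dose levels, 10 mice each. Deaths followed 6 days. ED₅₀ from day-6 cumulative mortality by trimmed Logit, with 95% confidence limits.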

Assay [2] has as its system Mus musculus. Briefly: In vivo dose(po) inhibiting systemic infections caused by Staphylococcus aureus NCTC 10649 in mice. The method, boiled down:
as §2

The test system of the next assay is Streptococcus pyogenes. Briefly: In vitro antibacterial activity against Streptococcus pyogenes 930. The method, boiled down: as §1
Assay [3] has as its system Mus musculus. Briefly: In vivo dose(sc) inhibiting systemic infections caused by Staphylococcus aureus NCTC 10649 in mice. The method, boiled down:
as §2

The next assay deals with Klebsiella pneumoniae. Description: In vitro antibacterial activity against Klebsiella pneumoniae 8045. The method, boiled down: as §1
Assay [4] concerns Mus musculus. Description: In vivo antibacterial activity against systemic infection caused by Staphylococcus aureus NCTC 10649 in mice.
The test system of assay [5] is Mus musculus. Description: In vivo dose(po) inhibiting systemic infections caused by Escherichia coli Juhl in mice. The essentials: as §2
Another assay concerns Enterococcus faecium. Briefly: In vitro antibacterial activity against Streptococcus faecium ATCC 8043. The method, boiled down: as §1
In assay [6] the test system is Mus musculus. Description: In vivo dose(sc) inhibiting systemic infections caused by Pseudomonas aeruginosa 5007 in mice. The essentials:
as §2

For assay [7], the system named is Staphylococcus aureus. Briefly: In vitro antibacterial activity against Staphylococcus aureus CMX 686B. The essentials: as §1
For assay [8], the system named is Pseudomonas aeruginosa. Description: In vitro antibacterial activity against Pseudomonas aeruginosa K799/WT. The essentials:
as §1

The subject of assay [9] is Staphylococcus epidermidis. Briefly: In vitro antibacterial activity against Staphylococcus epidermidis 3519. The method, boiled down: as §1
Assay [10] has as its system Pseudomonas aeruginosa. Description: In vitro antibacterial activity against Pseudomonas aeruginosa 5007. The essentials:
as §1

Assay [11] has as its system Staphylococcus aureus. Description: In vitro antibacterial activity against Staphylococcus aureus ATCC 6538P. The method, boiled down: as §1
In assay [12] the test system is Mus musculus. Briefly: In vivo dose(sc) inhibiting systemic infections caused by Escherichia coli Juhl in mice. The method, boiled down:
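Female CF-1 mice (~20 g) infected ip with 0.5 mL of 18-h BHI culture of E. coli Juhl diluted in 5% (w/v) hog gastric mucin to 100 times LD50 (LD50 from 10-fold dilutions, day-6 mortality, Reed-Muench). Compound dissolved in water (HCl salt) or dilute NaOH then water, given sc split equally at 1 and 5 h post-infection. 10 mice per dose, ≥3 doses. Deaths recorded 6 days; ED50 from day-6 cumulative mortality by trimmed Logit.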

Assay [13] relates to Mus musculus. Briefly: In vivo antibacterial activity against systemic infection caused by Escherichia coli Juhl in mice. The essentials:
as §2

Another assay relates to Klebsiella aerogenes. Briefly: In vitro antibacterial activity against Enterobacter aerogenes ATCC 13048. The method, boiled down: as §1
The subject of assay [14] is Mus musculus. Description: In vivo antibacterial activity against systemic infection caused by Pseudomonas aeruginosa 5007 in mice.
Assay [15] has as its system Mus musculus. Description: In vivo dose(sc) inhibiting systemic infections caused by Pseudomonas aeruginosa 5007 in mice. The essentials:
as §2

The subject of assay [16] is Mus musculus. Briefly: In vivo dose(po) inhibiting systemic infections caused by Escherichia coli Juhl in mice. The essentials: as §2
The subject of assay [17] is Mus musculus. Description: In vivo dose(sc) inhibiting systemic infections caused by Staphylococcus aureus NCTC 10649 in mice. The method, boiled down: as §2
Assay [18] relates to Mus musculus. Description: In vivo antibacterial activity against systemic infection caused by Staphylococcus aureus NCTC 10649 in mice. The method, boiled down: as §2
Assay [19] deals with Mus musculus. Description: In vivo antibacterial activity against systemic infection caused by Escherichia coli juhl in mice. The method, boiled down:
as §2

The test system of assay [20] is Mus musculus. Briefly: In vivo dose(po) inhibiting systemic infections caused by Pseudomonas aeruginosa 5007 in mice. The method, boiled down: as §2
Assay [21] relates to Mus musculus. Description: In vivo antibacterial activity against systemic infection caused by Pseudomonas aeruginosa 5007 in mice. The method, boiled down:
as §2

Another assay has as its system Escherichia coli. Description: In vitro antibacterial activity against Escherichia coli Juhl. The essentials: as §1
The subject of assay [22] is Mus musculus. Briefly: In vivo dose(po) inhibiting systemic infections caused by Staphylococcus aureus NCTC 10649 in mice. The essentials:
as §2

Assay [23] concerns Mus musculus. Briefly: In vivo dose(sc) inhibiting systemic infections caused by Escherichia coli Juhl in mice. The method, boiled down: as §2

On to `O=C(O)c1cn(C2CC2)c2cc(N3CCNCC3)c(F)cc2c1=O` [CIPROFLOXACIN], for which the minimum inhibitory concentration (MIC) was 1.56 µg/mL (≈ 4.71 µM) in the assay with Acinetobacter sp.; 0.39 µg/mL (≈ 1.18 µM) in the assay with Streptococcus pyogenes; 0.02 µg/mL (≈ 0.0604 µM) in the assay on Klebsiella pneumoniae; 0.25 µg/mL (≈ 0.754 µM) with Mus musculus [4]; 0.2 µg/mL (≈ 0.604 µM) in the assay on Enterococcus faecium; 0.39 µg/mL (≈ 1.18 µM) in the assay on Staphylococcus aureus [7]. The MIC in the assay with Pseudomonas aeruginosa [8] is 0.1 µg/mL (≈ 0.302 µM); in [9], 0.39 µg/mL (≈ 1.18 µM); against Pseudomonas aeruginosa [10] it was 0.1 µg/mL (≈ 0.302 µM); with Staphylococcus aureus [11], 0.2 µg/mL (≈ 0.604 µM); with Mus musculus [13] it was 0.02 µg/mL (≈ 0.0604 µM); with Klebsiella aerogenes, 0.05 µg/mL (≈ 0.151 µM). The minimum inhibitory concentration (MIC) in the assay with Mus musculus [14] came out at 0.1 µg/mL (≈ 0.302 µM). Also, the 50% effective dose (ED50) with Mus musculus [1] was found to be 13.3 mg/kg; in the assay on Mus musculus [2], 15.5 mg/kg; with Mus musculus [3], 1.6 mg/kg; with Mus musculus [5], 1.9 mg/kg; with Mus musculus [6], 2.1 mg/kg; with Mus musculus [12], 0.2 mg/kg.

Regarding `NC1CCN(c2nc3c(cc2F)c(=O)c(C(=O)O)cn3-c2ccc(F)cc2F)C1` (centres undefined) [TOSUFLOXACIN], the MIC with Acinetobacter sp. was 0.1 µg/mL (≈ 0.247 µM); against Mus musculus [18], 0.03 µg/mL (≈ 0.0742 µM); against Mus musculus [19], 0.02 µg/mL (≈ 0.0495 µM); in the assay on Mus musculus [21], 0.2 µg/mL (≈ 0.495 µM); with Escherichia coli, 0.02 µg/mL (≈ 0.0495 µM); against Streptococcus pyogenes, 0.2 µg/mL (≈ 0.495 µM). Moreover, the MIC is 0.02 µg/mL (≈ 0.0495 µM) in the assay on Klebsiella pneumoniae; 0.2 µg/mL (≈ 0.495 µM) in the assay with Enterococcus faecium; 0.05 µg/mL (≈ 0.124 µM) against Staphylococcus aureus [7]; 0.39 µg/mL (≈ 0.965 µM) with Pseudomonas aeruginosa [8]; 0.1 µg/mL (≈ 0.247 µM) in assay [9]; 0.2 µg/mL (≈ 0.495 µM) in the assay with Pseudomonas aeruginosa [10]. The minimum inhibitory concentration (MIC) is 0.05 µg/mL (≈ 0.124 µM) against Staphylococcus aureus [11] and 0.1 µg/mL (≈ 0.247 µM) in the assay on Klebsiella aerogenes. In addition, the ED50 in the assay with Mus musculus [15] came out at 3.6 mg/kg; in the assay on Mus musculus [16] it was 1.3 mg/kg; in the assay with Mus musculus [17], 0.2 mg/kg; with Mus musculus [20], 4.9 mg/kg; in the assay on Mus musculus [22], 1.4 mg/kg; with Mus musculus [23], 0.2 mg/kg.

By MIC is commonly meant the smallest concentration in the dilution series that meets the test's criterion for growth inhibition. By ED50 is commonly meant the dose at which the effect has come halfway, by size or by number of responders.
